Test results as given in ChEMBL document CHEMBL1122079, “Tryptophan analogues. 1. Synthesis and antihypertensive activity of positional isomers” (1982).

Tests used:
[1] = test system: Rattus norvegicus; assay: Antihypertensive activity in renal hypertensive rats 6 hr after oral administration (10 mg/Kg); assay type: functional
Summary of the method: (§1)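 Renal hypertensive rats (5 or 10 per group), 10 mg/kg given orally. Systolic pressure measured indirectly by tail occluding cuff with pulse sensor, once before dosing as control and again at 1, 2, 4, 6 and 8 h. Values are changes in mean systolic pressure from control (mmHg). Significance of control vs posttreatment assessed by Wilcoxon's signed rank test (p < 0.05).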

[2] = test system: Rattus norvegicus; assay: Antihypertensive activity in renal hypertensive rats 1 hr after oral administration (10 mg/Kg); assay type: functional; summary of the method: as §1
[3] = test system: Rattus norvegicus; assay: Antihypertensive activity in renal hypertensive rats 8 hr after oral administration (10 mg/Kg); assay type: functional; summary of the method: as §1
[4] = test system: Rattus norvegicus; assay: Antihypertensive activity in renal hypertensive rats 2 hr after oral administration (10 mg/Kg); assay type: functional; summary of the method: as §1
[5] = test system: Rattus norvegicus; assay: Antihypertensive activity in renal hypertensive rats 4 hr after oral administration (10 mg/Kg); assay type: functional; summary of the method: as §1
[6] = test system: Felis catus; assay: Change in blood pressure in normotensive anesthetized cat.; assay type: functional
Summary of the method: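 Normotensive cats of either sex (2-4 kg) anesthetized with α-chloralose (80 mg/kg iv). Trachea, femoral artery and jugular vein cannulated. Compound given iv at 10 mg/kg, with 1 mg/kg iv used in one case. Mean blood pressure recorded by pressure transducer before and 30 min after dosing, reported as decrease in mmHg.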

[7] = test system: Felis catus; assay: Control blood pressure in normotensive anesthetized cat at dose 10 mg/Kg iv

| Compound | BP [1] [mmHg] | BP [2] [mmHg] | BP [3] [mmHg] | BP [4] [mmHg] | BP [5] [mmHg] | BP [6] [mmHg] | control BP [7] [mmHg] |
| --- | --- | --- | --- | --- | --- | --- | --- |
| COc1ccc2[nH]cc(C(CN)CO)c2c1.O=C(O)C(=O)O (stereo not drawn) | -8 | -13 | 0 | -15 | 4 | – | – |
| COC(=O)C(CN)c1c[nH]c2ccc(Br)cc12.Cl (stereo not drawn) | 8 | -6 | 7 | -10 | 6 | -35 | 125 |
| Cl.NCC(C(=O)O)c1c[nH]c2ccc(Br)cc12 (stereo not drawn) | 5 | -12 | 0 | -5 | 0 | -15 | 115 |
| CCCCCOC(=O)C(CN)c1c[nH]c2ccc(OC)cc12.Cl (stereo not drawn) | -11 | -7 | -4 | -11 | -3 | 2 | 148 |
| COc1ccc2[nH]cc(C(CN)C(=O)OC(C)C)c2c1.Cl (stereo not drawn) | 7 | 7 | 13 | -1 | 13 | -48 | 181 |
| CCOC(=O)C(CN)c1c[nH]c2ccc(OC)cc12.Cl (stereo not drawn) | -2 | -5 | -3 | -4 | 4 | 0 | 160 |
| COC(=O)C(CN)c1c(C)[nH]c2ccc(OC)cc12.Cl (stereo not drawn) | -8 | 2 | -3 | -2 | -8 | 1 | 164 |
| COC(=O)C(CN)c1c[nH]c2ccccc12.Cl (stereo not drawn) | -6 | -7 | -7 | -9 | -9 | -53 | 156 |
| COC(=O)C(CN)c1cn(C)c2ccc(OC)cc12.Cl (stereo not drawn) | 1 | -5 | 7 | -6 | 3 | 20 | 165 |
| COC(=O)C(CN)c1c[nH]c2ccc(O)cc12.Cl (stereo not drawn) | 0 | 7 | 7 | 1 | 4 | -85 | 135 |
| CCCOc1ccc2[nH]cc(C(CN)C(=O)OC)c2c1.Cl (stereo not drawn) | 9 | -6 | 5 | 6 | 8 | – | 150 |
| COc1ccc2[nH]cc(C(CN)C(=O)O)c2c1 (stereo not drawn) | -6 | -1 | -2 | -10 | 2 | -5 | 142 |
| COC(=O)CC(CN)c1c[nH]c2ccc(OC)cc12 (stereo not drawn) | -13 | -14 | -12 | -15 | -6 | -25 | 166 |
| CCOC(=O)C(N)Cc1c[nH]c2ccc(O)cc12 (stereo not drawn) | 2 | -14 | 1 | -5 | 2 | -24 | 156 |
| CCOC(=O)NCC(c1nnn[nH]1)c1c[nH]c2ccccc12 (stereo not drawn) | -17 | -10 | -15 | -6 | -24 | 5 | 155 |
| CCOC(=O)C(CNC(C)=O)c1cn(C(=O)OCC)c2ccc(OC)cc12 (stereo not drawn) | -20 | -15 | -14 | -12 | -21 | 0 | 195 |
| CCOC(=O)CC(c1nnn[nH]1)c1c[nH]c2ccc(OC)cc12 (stereo not drawn) | -16 | -16 | -11 | -21 | -25 | -11 | 136 |
| NC(Cc1c[nH]c2ccc(O)cc12)C(=O)O (stereo not drawn) | 6 | -9 | -1 | -5 | 0 | -24 | 162 |
